Assay [1] in a line: Cytotoxicity against mouse EAC cells after 48 hrs. Format: functional. Conditions: Ehrlich. The method, boiled down: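 EAC cells were harvested by needle aspiration of ascitic fluid from pre-inoculated female Swiss albino mice and maintained by weekly intraperitoneal transplantation. They were suspended in saline at 2.5 × 10^6 per mL and exposed for 48 h to serial dilutions from 10^-9 to 10^-4 M in DMSO/saline. The read-out was GI50.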

The subject of assay [2] is CDK2/cyclin A3 (Marthasterias glacialis). Put plainly: Inhibition of starfish CDK2/cyclin A3 by ELISA. (ELISA stands for enzyme-linked immunosorbent assay.)

Molecules are shown by their SMILES.

In general, GI50 refers to the concentration giving 50% growth inhibition. As usually defined, the IC50 is the concentration at which inhibition is half-maximal. A higher IC50 goes with weaker potency. As to `COc1cc(/C=N/c2c(C#N)nc(=O)[nH]c2NS(=O)(=O)c2ccc(C)cc2)cc(OC)c1`, the GI50 in assay [1] came to 19 µM. The molecule also came in with an IC50 in assay [2] of 35 µM.

The molecule `COc1cccc(/C=N/c2c(C#N)nc(=O)[nH]c2NS(=O)(=O)c2ccc(C)cc2)c1OC` displayed a GI50 in assay [1] of 21 µM. The IC50 in assay [2] was determined as 36 µM.

In turn, `Cc1ccc(S(=O)(=O)NC(=O)N/C(C#N)=C(\N)C#N)cc1` displayed a GI50 in assay [1] of 12 µM. In assay [2], this molecule returned an IC50 of 32 µM.

On to `Cc1ccc(S(=O)(=O)NC(=N)c2[nH]c(=O)[nH]c2C#N)cc1`, for which, in assay [1], the GI50 was 28 µM. The molecule further had an IC50 in assay [2] of 45 µM.

Regarding `Cc1ccc(S(=O)(=O)n2c3c([nH]c2=O)C(C(N)=O)=NC(C)(C)N3)cc1`, the GI50 in assay [1] came to 15 µM. 14 µM corresponded to half-maximal inhibition in assay [2] (IC50).

Take `CC(=O)CC1(C)N=C(C(N)=O)c2[nH]c(=O)n(S(=O)(=O)c3ccc(C)cc3)c2N1` (stereo unspecified): the GI50 in assay [1] turned out to be 16 µM. 13 µM corresponded to half-maximal inhibition in assay [2] (IC50).

As to `COc1ccc(/C=N/C(C#N)=C(/C#N)NC(=O)NS(=O)(=O)c2ccc(C)cc2)cc1`, halving of growth in assay [1] (GI50) required 10 µM. Also, in assay [2], the midpoint of inhibition, the IC50, lay at 39 µM.

`COc1cc(OC)c(/C=N/C(C#N)=C(/C#N)NC(=O)NS(=O)(=O)c2ccc(C)cc2)c(OC)c1`: the GI50 in assay [1] was determined as 26 µM. Also, the IC50 in assay [2] amounted to 38 µM.

Molecule `COc1cc(/C=N/C(C#N)=C(/C#N)NC(=O)NS(=O)(=O)c2ccc(C)cc2)cc(OC)c1` showed a GI50 in assay [1] of 25 µM. Further, the IC50 in assay [2] was determined as 42 µM.

With `COc1cccc(/C=N/C(C#N)=C(/C#N)NC(=O)NS(=O)(=O)c2ccc(C)cc2)c1OC`, the GI50 in assay [1] turned out to be 27 µM. In addition, in assay [2], inhibition was half-maximal at 43 µM (IC50).

Consider `COc1ccc(/C=N/c2c(C#N)nc(=O)[nH]c2NS(=O)(=O)c2ccc(C)cc2)cc1`, for which the GI50 in assay [1] was 17 µM. In assay [2], this molecule had an IC50 of 39 µM.

In the case of `COc1cc(OC)c(/C=N/c2c(C#N)nc(=O)[nH]c2NS(=O)(=O)c2ccc(C)cc2)c(OC)c1`, halving of growth in assay [1] (GI50) required 16 µM. Moreover, the half-maximal inhibitory concentration (IC50) in assay [2] came to 38 µM.

In turn, `Nc1nc(OC[C@H]2CCC(=O)N2)c2nc[nH]c2n1` showed a GI50 in assay [1] of 18 µM. The IC50 in assay [2] worked out at 35 µM.
